According to ChEMBL document CHEMBL1938388, “Design, synthesis and biological evaluation of new naphtalene diimides bearing isothiocyanate functionality” (Eur J Med Chem, 2012):
The source made the active and inactive calls. No cut-off for these calls is given here.

Key:
Jurkat [1] = assay: Cytotoxicity against human Jurkat T cells assessed as decrease in cell viability after 24 hrs by flow cytometric analysis; type: functional, cell-based
Method in brief: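 Jurkat cultures kept in exponential growth (split every third day to 1 × 10^5 cells/ml) were treated for one cell cycle (24 h) at graded concentrations. Viability was read right after treatment by flow cytometry after 5 min propidium iodide-based stain at room temperature. IC50 was interpolated from the dose-response curve; ≥3 independent experiments, mean ± SEM.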

Jurkat [2] = assay: Cytotoxicity against human Jurkat T cells assessed as necrotic cells at 0.1 to 16 uM after 72 hrs by flow cytometric analysis; type: functional, cell-based
Method in brief: (§1)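 After 72 h exposure of Jurkat cells, 2 × 10^4 cells were stained with an Annexin V-PE/7-AAD cocktail for 20 min at room temperature in the dark. Necrotic cells were scored by flow cytometry.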

Jurkat [3] = assay: Cytotoxicity against human Jurkat T cells assessed as necrotic cells at 1 uM after 72 hrs by flow cytometric analysis; type: functional; method in brief: as §1
Jurkat [4] = assay: Ratio IC50 for sulforaphane to compound for human Jurkat T cells; type: functional
Jurkat [5] = assay: Induction of apoptosis in human Jurkat T cells assessed as increase in phosphatidylserine level after 24 hrs by flow cytometric analysis; type: functional, cell-based
Jurkat [6] = assay: Induction of apoptosis in human Jurkat T cells assessed as increase in phosphatidylserine level at 0.25 to 1 uM after 24 hrs by flow cytometric analysis; type: functional, cell-based
Jurkat [7] = assay: Induction of apoptosis in human Jurkat T cells assessed as increase in necrotic cells at 1 uM after 24 hrs by 7-AA staining-based flow cytometric analysis; type: functional, cell-based
Jurkat [8] = assay: Induction of apoptosis in human Jurkat T cells assessed as decrease in membrane potential at 0.5 uM after 24 hrs by JC-1 staining-based flow cytometric analysis; type: functional; set-up: scale not given: the % may be the effect or the level left
Jurkat [9] = assay: Induction of apoptosis in human Jurkat T cells assessed as decrease in membrane potential at 0.75 uM after 24 hrs by JC-1 staining-based flow cytometric analysis; type: functional; set-up: scale not given: the % may be the effect or the level left
Jurkat [10] = assay: Induction of apoptosis in human Jurkat T cells assessed as decrease in membrane potential at 2 uM after 24 hrs by JC-1 staining-based flow cytometric analysis; type: functional; set-up: scale not given: the % may be the effect or the level left
Jurkat [11] = assay: Induction of apoptosis in human Jurkat T cells assessed as decrease in membrane potential after 24 hrs by JC-1 staining-based flow cytometric analysis; type: functional, cell-based
Jurkat [12] = assay: Growth inhibition in human Jurkat T cells assessed as suppression into cell cycle progression at 0.75 uM after 24 hrs by flow cytometric analysis; type: functional; conditions: read-out: GI
Method in brief: (§2)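 Jurkat cells were treated 24 h at graded concentrations, and cell growth inhibition was measured by flow cytometry. Mean ± SEM of at least three independent experiments.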

Jurkat [13] = assay: Growth inhibition in human Jurkat T cells assessed as suppression into cell cycle progression at 1 uM after 24 hrs by flow cytometric analysis; type: functional; conditions: read-out: GI; method in brief: as §2
Jurkat [14] = assay: Growth inhibition in human Jurkat T cells assessed as suppression into cell cycle progression at 2 uM after 24 hrs by flow cytometric analysis; type: functional; method in brief: as §2
Jurkat [15] = assay: Cell cycle arrest in human Jurkat T cells assessed as accumulation at G1 phase at 0.25 to 0.5 uM after 24 hrs by flow cytometric analysis (reference value: 56%); type: functional
Method in brief: (§3)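 Jurkat cells exposed 24 h to a range of concentrations, fixed in ice-cold ethanol, stained with propidium iodide-containing cell cycle reagent for 30 min at room temperature in the dark; G1, S and G2/M fractions from flow cytometry. Mean ± SEM of four independent experiments.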

Jurkat [16] = assay: Cell cycle arrest in human Jurkat T cells assessed as accumulation at S phase at 0.25 to 0.5 uM after 24 hrs by flow cytometric analysis (reference value: 21%); type: functional; method in brief: as §3
Jurkat [17] = assay: Cell cycle arrest in human Jurkat T cells assessed as accumulation at G2/M phase at 0.25 to 0.5 uM after 24 hrs by flow cytometric analysis (reference value: 29%); type: functional; method in brief: as §3
Jurkat [18] = assay: Induction of apoptosis in human Jurkat T cells assessed as decrease in membrane potential at 0.25 to 0.75 uM after 24 hrs by JC-1 staining-based flow cytometric analysis; type: functional, cell-based
Jurkat [19] = assay: Induction of apoptosis in human Jurkat T cells assessed as caspase 8 activation after 24 hrs by FAM-LETD-FMK staining-based flow cytometric analysis
Jurkat [20] = assay: Induction of apoptosis in human Jurkat T cells assessed as caspase 8 activation at 0.25 to 0.75 uM after 24 hrs by FAM-LETD-FMK staining-based flow cytometric analysis
Jurkat [21] = assay: Induction of apoptosis in human Jurkat T cells assessed as increase in apoptotic cells at 0.75 uM after 24 hrs by 7-AA staining-based flow cytometric analysis relative to sulforaphane
Jurkat [22] = assay: Induction of apoptosis in human Jurkat T cells assessed as increase in phosphatidylserine level at 2 uM after 24 hrs by flow cytometric analysis; type: functional, cell-based
Method in brief: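 Jurkat T leukemia cells were exposed for 24 h. Aliquots of 2 × 10^4 cells were then stained with Guava Nexin Reagent, which contains Annexin V-PE for phosphatidylserine exposure and 7-AAD for membrane-permeable, necrotic cells. Staining ran 20 min at room temperature in the dark, followed by flow cytometry. Data are mean ± SEM of at least three independent experiments. Friedman test, Dunn's post test.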

Jurkat [23] = assay: Induction of apoptosis in human Jurkat T cells assessed as increase in phosphatidylserine level at 0.5 to 4 uM after 24 hrs by flow cytometric analysis; type: functional, cell-based
Jurkat [24] = assay: Induction of apoptosis in human Jurkat T cells assessed as increase in necrotic cells at 4 uM after 24 hrs by 7-AA staining-based flow cytometric analysis; type: functional, cell-based
Jurkat [25] = assay: Induction of apoptosis in human Jurkat T cells assessed as decrease in membrane potential at 1 uM after 24 hrs by JC-1 staining-based flow cytometric analysis; type: functional; set-up: scale not given: the % may be the effect or the level left
Jurkat [26] = assay: Growth inhibition in human Jurkat T cells assessed as suppression into cell cycle progression at 4 uM after 24 hrs by flow cytometric analysis; type: functional; conditions: read-out: GI; method in brief: as §2
Jurkat [27] = assay: Growth inhibition in human Jurkat T cells assessed as suppression into cell cycle progression at 8 uM after 24 hrs by flow cytometric analysis; type: functional; conditions: read-out: GI; method in brief: as §2
Jurkat [28] = assay: Cell cycle arrest in human Jurkat T cells assessed as accumulation at G1 phase at 0.5 to 1 uM after 24 hrs by flow cytometric analysis (reference value: 63%); type: functional; method in brief: as §3
Jurkat [29] = assay: Cell cycle arrest in human Jurkat T cells assessed as accumulation at S phase at 0.5 to 1 uM after 24 hrs by flow cytometric analysis (reference value: 20%); type: functional; method in brief: as §3
Jurkat [30] = assay: Cell cycle arrest in human Jurkat T cells assessed as accumulation at G2/M phase at 0.5 to 1 uM after 24 hrs by flow cytometric analysis; type: functional, cell-based; method in brief: as §3
Jurkat [31] = assay: Induction of apoptosis in human Jurkat T cells assessed as decrease in membrane potential at 0.5 to 2 uM after 24 hrs by JC-1 staining-based flow cytometric analysis; type: functional, cell-based
Jurkat [32] = assay: Induction of apoptosis in human Jurkat T cells assessed as caspase 8 activation at 0.5 to 2 uM after 24 hrs by FAM-LETD-FMK staining-based flow cytometric analysis
Jurkat [33] = assay: Induction of apoptosis in human Jurkat T cells assessed as increase in phosphatidylserine level at 0.25 to 1.5 uM after 24 hrs by flow cytometric analysis; type: functional, cell-based
Jurkat [34] = assay: Induction of apoptosis in human Jurkat T cells assessed as increase in necrotic cells at 1.5 uM after 24 hrs by 7-AA staining-based flow cytometric analysis; type: functional, cell-based
Jurkat [35] = assay: Growth inhibition in human Jurkat T cells assessed as suppression into cell cycle progression at 1.5 uM after 24 hrs by flow cytometric analysis; type: functional; conditions: read-out: GI; method in brief: as §2
Jurkat [36] = assay: Growth inhibition in human Jurkat T cells assessed as suppression into cell cycle progression at 3 uM after 24 hrs by flow cytometric analysis; type: functional; conditions: read-out: GI; method in brief: as §2
Jurkat [37] = assay: Cell cycle arrest in human Jurkat T cells assessed as accumulation at G1 phase at 0.25 to 0.5 uM after 24 hrs by flow cytometric analysis (reference value: 58%); type: functional; method in brief: as §3
Jurkat [38] = assay: Cell cycle arrest in human Jurkat T cells assessed as accumulation at S phase at 0.25 to 0.5 uM after 24 hrs by flow cytometric analysis; type: functional, cell-based; method in brief: as §3
Jurkat [39] = assay: Cell cycle arrest in human Jurkat T cells assessed as accumulation at G2/M phase at 0.25 to 0.5 uM after 24 hrs by flow cytometric analysis; type: functional, cell-based; method in brief: as §3
Jurkat [40] = assay: Induction of apoptosis in human Jurkat T cells assessed as decrease in membrane potential at 0.25 to 1 uM after 24 hrs by JC-1 staining-based flow cytometric analysis; type: functional, cell-based
Jurkat [41] = assay: Induction of apoptosis in human Jurkat T cells assessed as caspase 8 activation at 0.25 to 1 uM after 24 hrs by FAM-LETD-FMK staining-based flow cytometric analysis

Which results are given for `O=C1c2ccc3c4c(ccc(c24)C(=O)N1CCCN=C=S)C(=O)N(CCCN=C=S)C3=O`?
Activity (Jurkat [1]): Dose-dependent effect; IC50 (Jurkat [1]): 430 nM; Activity (Jurkat [2]): Active; Activity (Jurkat [3]): 100%; Ratio IC50 (Jurkat [4]): 35; Activity (Jurkat [5]): Dose-dependent effect; Activity (Jurkat [6]): Active; Activity (Jurkat [7]): Active; Activity (Jurkat [8]): 47.1%; Activity (Jurkat [9]): 100%; Activity (Jurkat [10]): 100%; Activity (Jurkat [11]): Dose-dependent effect; inhibition of growth at 0.75 µM (Jurkat [12]): 30%; inhibition of growth at 1 µM (Jurkat [13]): 65%; growth inhibition (GI) (Jurkat [14]): Active; Activity (Jurkat [15]): 68%; Activity (Jurkat [16]): 13%; Activity (Jurkat [17]): 22%; Activity (Jurkat [18]): Active; Activity (Jurkat [19]): Dose-dependent effect; Activity (Jurkat [20]): 68%; fold change (FC) (Jurkat [21]): 40

For `CC[C@@]1(O)C(=O)OCc2c1cc1n(c2=O)Cc2cc3ccccc3nc2-1`, which Activity (Jurkat [22]) is on record?
Its Activity is “Active”.

For `C[S+]([O-])CCCCN=C=S` (stereo unspecified) [SULFORAPHANE], which IC50 (Jurkat [1]) is on record?
Its IC50 is 15000 nM.

`CN(C)CCN1C(=O)c2ccc3c4c(ccc(c24)C1=O)C(=O)N(CCN=C=S)C3=O` was tested. Which Activity (Jurkat [1]) did it give?
Its Activity is “Dose-dependent effect”.

And the IC50 (Jurkat [1])?
The IC50 was 1910 nM.

And the Activity (Jurkat [2])?
The Activity was “Active”.

And the Activity (Jurkat [3])?
Its Activity is 100%.

And the “Ratio IC50” value (Jurkat [4])?
Its value is 8.

And the Activity (Jurkat [5])?
Its Activity is “Dose-dependent effect”.

And the Activity (Jurkat [23])?
Its Activity is “Active”.

And the Activity (Jurkat [24])?
The Activity was “Active”.

What about the Activity (Jurkat [25]) of the same compound?
Its Activity is 53%.

What about the Activity (Jurkat [9]) of the same compound?
Its Activity is 100%.

What about the Activity (Jurkat [10]) of the same compound?
The Activity was 100%.

What about the Activity (Jurkat [11]) of the same compound?
The Activity was “Dose-dependent effect”.

And the inhibition of growth at 2 µM (Jurkat [14]; read-out: GI)?
Its inhibition of growth at 2 µM is 30%.

What about the inhibition of growth at 4 µM (Jurkat [26]) of the same compound?
Its inhibition of growth at 4 µM is 40%.

And the inhibition of growth at 8 µM (Jurkat [27])?
Its inhibition of growth at 8 µM is 90%.

What about the Activity (Jurkat [28]) of the same compound?
The Activity was 68%.

What about the Activity (Jurkat [29]) of the same compound?
Its Activity is 15%.

And the Activity (Jurkat [30])?
Its Activity is “inactive”.

And the Activity (Jurkat [31])?
The Activity was “Active”.

And the Activity (Jurkat [19])?
The Activity was “Dose-dependent effect”.

What about the Activity (Jurkat [32]) of the same compound?
The Activity was 56%.

Which Activity (Jurkat [1]) does the source give for `O=C1c2ccc3c4c(ccc(c24)C(=O)N1CCN=C=S)C(=O)N(CCN=C=S)C3=O` here?
Its Activity is “Dose-dependent effect”.

What about the IC50 (Jurkat [1]) of the same compound?
Its IC50 is 890 nM.

And the Activity (Jurkat [2])?
Its Activity is “Active”.

What about the Activity (Jurkat [3]) of the same compound?
The Activity was 100%.

And the “Ratio IC50” value (Jurkat [4])?
The value was 17.

What about the Activity (Jurkat [5]) of the same compound?
Its Activity is “Dose-dependent effect”.

What about the Activity (Jurkat [33]) of the same compound?
The Activity was “Active”.

And the Activity (Jurkat [34])?
The Activity was “Active”.

What about the Activity (Jurkat [8]) of the same compound?
Its Activity is 50.6%.

And the Activity (Jurkat [9])?
The Activity was 100%.

And the Activity (Jurkat [10])?
Its Activity is 100%.

What about the Activity (Jurkat [11]) of the same compound?
The Activity was “Dose-dependent effect”.

And the inhibition of growth at 1 µM (Jurkat [13])?
Its inhibition of growth at 1 µM is 40%.

And the inhibition of growth at 1.5 µM (Jurkat [35])?
The inhibition of growth at 1.5 µM was 58%.

What about the inhibition of growth at 3 µM (Jurkat [36]) of the same compound?
The inhibition of growth at 3 µM was 94%.

What about the Activity (Jurkat [37]) of the same compound?
The Activity was 68%.

What about the Activity (Jurkat [38]) of the same compound?
Its Activity is “Active”.

What about the Activity (Jurkat [39]) of the same compound?
The Activity was “Active”.

What about the Activity (Jurkat [40]) of the same compound?
The Activity was “Active”.

What about the Activity (Jurkat [19]) of the same compound?
The Activity was “Dose-dependent effect”.

And the Activity (Jurkat [41])?
Its Activity is 66%.
